What was measured:
Rattus norvegicus [1] = species on record: Rattus norvegicus; assay: Percent formation of compound upon incubation of 15 with phenobarbit-induced rat liver microsomal fraction in hypoxic condition in presence of SKF-525A at a concentration of 2 mM; assay type: functional
Procedure, shortened: (§1)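 Phenobarbital-induced rat liver microsomes; inhibitors SKF-525A (in methanol) or pCMBA (in DMF) at 0–4 mM final. pCMBA preincubated 30 min before NADPH; SKF-525A incubated 15 min with microsomes and NADPH. Hypoxic samples nitrogen-purged. Substrate 2.5 mM added, 30 min at 37 °C. Ketone metabolite by HPLC at 254 nm as percent of substrate; % inhibition relative to no inhibitor. Mean of two experiments.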

Rattus norvegicus [2] = species on record: Rattus norvegicus; assay: Percent formation of compound upon incubation of 15 with phenobarbit-induced rat liver microsomal fraction in hypoxic condition in presence of pCMBA at a concentration of 0 mM; assay type: functional; procedure, shortened: as §1

Question: How did the Formation (Rattus norvegicus [1]) turn out when `CCC(=O)c1ccccc1O` was run?
Answer: 50.3%

Question: And the Formation (Rattus norvegicus [2])?
Answer: 93.2%

Reference: ChEMBL document CHEMBL1145922, “1,2-benzisoxazole phosphorodiamidates as novel anticancer prodrugs requiring bioreductive activation” (J Med Chem, 2003)
